From the RNAGym collection of RNA variant scans (doi:10.1126/science.aae0568) come the findings set out here.

First the molecules themselves.
B1: tRNA (parent)
chain: GUUCCGUUGGCGUAAUGGUAACGCGUCUCCCUCCUAAGGAGAAGACUGCGGGUUCGAGUCCCGUACGGAACG

Variants at the floor of the assay were thinned out.

The series covers variants of B1. Description: yeast fitness relative to wild type (ratio to wild type); higher = fitter; tRNA-Arg(CCU), competitive growth, 37 C, YPD. In outline: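 The tRNA-Arg(CCU) gene variants were made by chemical synthesis with a 3% per-site mutation rate at 69 sites and inserted at the native genomic locus of Saccharomyces cerevisiae. After pooling, the strains were competed in YPD at 37°C for 24 hours in six parallel replicates. Gene amplicons from the start population and each end population were read by 100-nucleotide paired-end sequencing, and Darwinian fitness relative to wild type was taken from genotype frequency changes. Genotypes needed ≥ 100 starting reads, and estimates < 0.5 were set to 0.5.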
With GUUCCGUUGGCGUAAUGGUAACGCGUUUCCCUCCUAAGGAGAUGACUGCGGGUUGGAGUCCCGUACGGAACG [C27U A43U C55G], the yeast fitness was 0.544.

As for GUUCCGUUGGCGUAAUGGUAACGCGUUUCCUUCCUAAGGAGAAGACUGCGGAUUCGAGUCCCGUACGGAACG [C27U C31U G52A], the yeast fitness was 0.639. Take GUUCCGUUGGCGUAAUGGUAACGCGUUUCCAUCCGAAGGAGAAGACUGCGGGUUGGAGUCCCGUACGGAACG [C27U C31A U35G C55G]: the yeast fitness was not above 0.5. Turning to GUUCCGUUGGCGUAAUGGUAACGCGUUUCCCUCCUAAGGAGAAGCCUGCGGGUUCGAGUCCCAUACGGAACG [C27U A45C G63A], the yeast fitness came to 0.68. Turning to GUUCCGUUGGCGUAAUGGUAACGCGUUUCCCUACUAAGGAGAAGACUGGGGGUUCGAGUCCCGUACGGAACG [C27U C33A C49G], the yeast fitness is not above 0.5. For GUUCCGUUGGCGUAAUGGUAACGCGUUUCCCUCCUAAGGAGAAGAUUGCGGGUUCGAGUCACGUACGGAACG [C27U C46U C61A], the yeast fitness is not above 0.5.

In the case of GUUCCGUUGGCGUAAUGGUAACGCGUUUUCCUCCUAAGGAGAAGACUGCGGGUUCGAGUCCUGUACGGAACG [C27U C29U C62U], the yeast fitness stood at 0.578. As to GUUCCGUUGGCGUAAUGGUAACGCGUUUCCCUCCUAAGGAGAAGACUGCGGGUUCGAGUCCCGUGCGAAACG [C27U A65G G68A], the yeast fitness worked out at 0.563. The value for GUUCCGUUGGCGUAAUGGUAACGCGUUUCCCUCCUAAGGAGAAGAUUACGGGUUCGAGUCCCGUACGAAACG [C27U C46U G48A G68A] was 0.635; that for GUUCCGUUGGCGUAAUGGUAACGCGUUUCCCUCCUAAGGAGAAGCCUGCGGGUUCGAGUCCCGUACGGAACG [C27U A45C] was 0.947; that for GUUCCGUUGGCGUAAUGGUAACGCGUUUCCCUCCUAAGGAGAAGUCUGCGGGUUCGAGUCCCGUACGGAACG [C27U A45U] was 1.02. Under GUUCCGUUGGCGUAAUGGUAACGCGUUUCCCUCCUAAGGAGAAGACUGCGGGUUCGAGUGCCGUACGGAACG [C27U C60G] stands 0.735; under GUUCCGUUGGCGUAAUGGUAACGCGUUUCCCUUCUAAGGCGAAGACUGCGGGUUAGAGUCCCGUGCGGAACG [C27U C33U A40C C55A A65G], 0.503.

As for GUUCCGUUGGCGUAAUGGUAACGCGUUUCCCUCCUAAGGAGAAGACUGCGGGUUCGAGUCCCGUACGGUACG [C27U A69U], the yeast fitness worked out at 1.02.

Turning to GUUCCGUUGGCGUAAUGGUAACGCGUUUCCCUCCUAAGGAGAAGACUGCGGGUUUGAGUUCCGUACGGAUCG [C27U C55U C60U A70U], the yeast fitness was not above 0.5. The value for GUUCCGUUGGCGUAAUGGUAACGCGUUUCCCUCCUAAGGAGAAGACUGCGGGUUCGAGUCCCGUUCGGAACG [C27U A65U] was 0.99. The value for GUUCCGUUGGCGUAAUGGUAACGCGUUUCCCUCGUAAGGAGAAGACUGCGGGUUCGAGUACCGUACGGAACG [C27U C34G C60A] was not above 0.5; that for GUUCCGUUGGCGUAAUGGUAACGCGUUUCCCUCCUAAGGAGAAGAUUACGGGUUCGAGUCCCGUACGGCACG [C27U C46U G48A A69C] was 0.696; that for GUUCCGUUGGCGUAAUGGUAACGCGUUUCCCUCCUAAGGAGAAGCCUGCGGGUUCGAGUCCCGGACGGAACG [C27U A45C U64G] was 0.584. As to GUUCCGUUGGCGUAAUGGUAACGCGUUUCCCUCCUAAGGAGAAGACUGCGGGUUCGAGUCACGUACGGUACG [C27U C61A A69U], the yeast fitness was 0.551. The value for GUUCCGUUGGCGUAAUGGUAACGCGUUUCCAUCCUAAGGAGAAGACUGCGGGUUCGAGUCCCGUACGGAACG [C27U C31A] was 0.758; that for GUUCCGUUGGCGUAAUGGUAACGCGUUUCCCUCCUAAGGAGAAGACUGCGGGUUAGAGUCCCGUACGGUACG [C27U C55A A69U] was 0.549; that for GUUCCGUUGGCGUAAUGGUAACGCGUUUCACUCCUAAGGAGAAGACUGCGGGUUCGAGUCCCGUACGGUACG [C27U C30A A69U] was 0.585. Regarding GUUCCGUUGGCGUAAUGGUAACGCGUUUCCGUCCUAAGGAGAAGACUGCGGGUUCGAGUCCCGUACGGCACG [C27U C31G A69C], the yeast fitness stood at 0.604. Under GUUCCGUUGGCGUAAUGGUAACGCGUUUCCCUCCUAAGGAGAAGACUGCGGGUUCGAGUCCCGUAGGGAACG [C27U C66G] stands 0.744; under GUUCCGUUGGCGUAAUGGUAACGCGUUUCCCUCCUAAGGAGAAGACUGCGGGUUCGAGUCCCGUAUGGAACG [C27U C66U], 0.955; under GUUCCGUUGGCGUAAUGGUAACGCGUUUCCUUCCUAAGGAGAAGACUGCGGGCUCGAGUCCCGUACGGAACG [C27U C31U U53C], 0.678. The value for GUUCCGUUGGCGUAAUGGUAACGCGUUUCACUCCUAAGGAGAAGAGUGCGGGUUCGAGUCCCGUACGGAACG [C27U C30A C46G] was 0.698; that for GUUCCGUUGGCGUAAUGGUAACGCGUUUCACUCCUAAGGAGUAGACUGCGGGUUCGUGUCCCAUCCGGAACG [C27U C30A A42U A57U G63A A65C] was 0.597. As to GUUCCGUUGGCGUAAUGGUAACGCGUUUACCUCCUAAGGAGAAGACUGAGGGUUCGAGUCCCGUACGGAACG [C27U C29A C49A], the yeast fitness is not above 0.5. In the case of GUUCCGUUGGCGUAAUGGUAACGCGUUUCCCUGCUAAGGAGAUGACUGCGGGUUCGAGUGCCGUACGGAACG [C27U C33G A43U C60G], the yeast fitness was not above 0.5. The value for GUUCCGUUGGCGUAAUGGUAACGCGUUUCCCUCCUAAGGAGAAGUCUGCAGGUUCGAGUCCCGUACGGCACG [C27U A45U G50A A69C] was not above 0.5; that for GUUCCGUUGGCGUAAUGGUAACGCGUUUCCCUUCUUAGGAGAAGACUGCGGGUUCGAGUCCCGUACGGAACG [C27U C33U A36U] was not above 0.5. As to GUUCCGUUGGCGUAAUGGUAACGCGUUUCCCUCCUAAGGAGAAGACUGGGGGUUCGAGUCCCGUACGGUACG [C27U C49G A69U], the yeast fitness is 0.542. Take GUUCCGUUGGCGUAAUGGUAACGCGUUUCGCUGGUAAGGUGAAGACUGCGGCUUCCAGUCCCGUACGGAACG [C27U C30G C33G C34G A40U G52C G56C]: the yeast fitness is not above 0.5. In the case of GUUCCGUUGGCGUAAUGGUAACGCGUUUCCCUUCUAAGGAGAAGACAGCGGGUUCGAGUCCCGUACGGACCG [C27U C33U U47A A70C], the yeast fitness is not above 0.5. The value for GUUCCGUUGGCGUAAUGGUAACGCGUUUCCCUUCUAAGGAGAAGACUGCGGGUUCGAGUCCCGUACGGAACG [C27U C33U] was 0.664. Under GUUCCGUUGGCGUAAUGGUAACGCGUUUCCAUCCUAAGGAGAAGACUGCGGGUUCGAGUCCCGGACGGAACG [C27U C31A U64G] stands not above 0.5.
